In ChEMBL document CHEMBL1649120, “Differential effects of inhibiting chitin and 1,3-{beta}-D-glucan synthesis in ras and calcineurin mutants of Aspergillus fumigatus” (2009):
Activity calls are given as the source filed them. No cut-off for these calls is given here. *1 amine or outer side, *2 acyl side, *3 side chain or, on linkers, in order; H or OH if unused. Where a SMILES comes first, the peptide text is derived from it. Bridges are numbered along the chain shown (N, C = ends). [ ]: non-standard residue; d: D form. The star is where a group is joined. hTyr(3S-OH,4S-OH,3'-OSO3H) = N[C@H](C(=O)O)[C@H](O)[C@@H](O)c1ccc(O)c(OS(=O)(=O)O)c1; Orn(4R-OH,5R-OH) = O=C([C@H](C[C@@H](O)[C@@H](O)N[*:3])N[*:1])[*:2]; Pro(3S-OH,4S-Me) = C[C@H]1CN[C@H](C(=O)O)[C@H]1O; X1 = CCCCCOc1ccc(-c2cc(-c3ccc(C(=O)*)cc3)no2)cc1; Gln(3R-OH) = NC(=O)C[C@@H](O)[C@H](N)C(=O)O; Hyp = O=C(O)[C@@H]1C[C@@H](O)CN1

Legend:
[1] = tested on: Aspergillus fumigatus; experiment: Antifungal activity against Aspergillus fumigatus H237 expressing rasA gene assessed as abnormal hyphal growth by CLSI method; assay type: functional; details: read-out: MEC
Method in brief: (§1)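 MEC by CLSI broth microdilution in RPMI 1640. Conidia were incubated with or without drug for 48 h at 37°C, in triplicate.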

[2] = tested on: Aspergillus fumigatus; experiment: Antifungal activity against Aspergillus fumigatus H237 assessed as abnormal hyphal growth by CLSI method; assay type: functional; details: read-out: MEC; method in brief: as §1
[3] = tested on: Aspergillus fumigatus; experiment: Antifungal activity against Aspergillus fumigatus Af293 expressing crzA gene assessed as abnormal hyphal growth by CLSI method; assay type: functional; details: read-out: MEC; method in brief: as §1
[4] = tested on: Aspergillus fumigatus; experiment: Antifungal activity against rasA deficient Aspergillus fumigatus H237 assessed as abnormal hyphal growth by CLSI method; assay type: functional; details: read-out: MEC; method in brief: as §1
[5] = tested on: Aspergillus fumigatus; experiment: Antifungal activity against Aspergillus fumigatus H237 expressing dominant-active rasA gene assessed as abnormal hyphal growth by CLSI method; assay type: functional; details: read-out: MEC; method in brief: as §1
[6] = tested on: Aspergillus fumigatus; experiment: Antifungal activity against Aspergillus fumigatus Af293 assessed as abnormal hyphal growth by CLSI method; assay type: functional; details: read-out: MEC; method in brief: as §1
[7] = tested on: Aspergillus fumigatus; experiment: Antifungal activity against crzA deficient Aspergillus fumigatus Af293 assessed as abnormal hyphal growth by CLSI method; assay type: functional; details: read-out: MEC; method in brief: as §1
[8] = tested on: Aspergillus fumigatus; experiment: Antifungal activity against Aspergillus fumigatus Af293 expressing cnaA gene assessed as abnormal hyphal growth by CLSI method; assay type: functional; details: read-out: MEC; method in brief: as §1
[9] = tested on: Aspergillus fumigatus; experiment: Antifungal activity against cnaA deficient Aspergillus fumigatus Af293 assessed as abnormal hyphal growth by CLSI method; assay type: functional; details: read-out: MEC; method in brief: as §1
[10] = tested on: Aspergillus fumigatus; experiment: Antifungal activity against cnaA deficient Aspergillus fumigatus Af293 assessed as inhibition of hyphal growth at germling stage at 1 ug/ml by CLSI method; assay type: functional, organism-based
Method in brief: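 Conidia were grown as for CLSI susceptibility testing in RPMI 1640 with or without echinocandin (1 μg/ml) for 48 h at 37°C. Hyphal morphology was then examined by bright-field microscopy.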

[11] = tested on: Aspergillus fumigatus; experiment: Antifungal activity against Aspergillus fumigatus H237 expressing dominant-active rasA assessed as decrease in 1, 3-beta-D-glucan cell wall content at 1 ug/ml after 48 hrs by aniline blue assay; assay type: functional, organism-based
Method in brief: (§2)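 10⁶ conidia/ml were grown in RPMI 1640 with or without drug for 48 h at 37°C, 250 rpm. Hyphae were washed in 0.1 M NaOH and lyophilized. 5 mg was taken into 1 M NaOH, sonicated and heated at 52°C for 30 min. Aniline blue mix (pH 9.5) was added for 30 min at 52°C. Fluorescence was read at ex 405/em 460 nm against a curdlan standard curve. Results are % change in RFU/mg versus untreated wild type, from five independent experiments.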

[12] = tested on: Aspergillus fumigatus; experiment: Antifungal activity against Aspergillus fumigatus Af293 assessed as FICI in combination with caspofungin
[13] = tested on: Aspergillus fumigatus; experiment: Antifungal activity against crzA deficient Aspergillus fumigatus Af293 assessed as increase in chitin cell wall content at 1 to 16 ug/ml after 48 hrs; assay type: functional, organism-based
Method in brief: (§3)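 Nikkomycin Z dose series from 0 to 16 μg/ml, added to cultures of 10⁶ conidia/ml in RPMI 1640 for 48 h at 37°C, 250 rpm. Chitin was assayed on 5 mg of lyophilized mycelium by KOH hydrolysis at 130°C, then MBTH colorimetry at A650 against a glucosamine standard. Output is glucosamine equivalents (μg/ml), from biological triplicate.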

[14] = tested on: Aspergillus fumigatus; experiment: Antifungal activity against cnaA deficient Aspergillus fumigatus Af293 assessed as increase in chitin cell wall content at 16 ug/ml after 48 hrs; assay type: functional, organism-based; method in brief: as §3
[15] = tested on: Aspergillus fumigatus; experiment: Antifungal activity against cnaA deficient Aspergillus fumigatus Af293 assessed as increase in chitin cell wall content at 1 to 16 ug/ml after 48 hrs; assay type: functional, organism-based; method in brief: as §3
[16] = tested on: Aspergillus fumigatus; experiment: Antifungal activity against rasA deficient Aspergillus fumigatus H237 assessed as FICI in combination with caspofungin
[17] = tested on: Aspergillus fumigatus; experiment: Antifungal activity against rasA deficient Aspergillus fumigatus H237 assessed as decrease in 1, 3-beta-D-glucan cell wall content at 1 ug/ml by aniline blue assay; assay type: functional, organism-based; method in brief: as §2
[18] = tested on: Aspergillus fumigatus; experiment: Antifungal activity against Aspergillus fumigatus Af293 expressing cnaA gene assessed as FICI in combination with caspofungin
[19] = tested on: Aspergillus fumigatus; experiment: Antifungal activity against crzA deficient Aspergillus fumigatus Af293 assessed as FICI in combination with caspofungin
[20] = tested on: Aspergillus fumigatus; experiment: Antifungal activity against Aspergillus fumigatus H237 expressing rasA gene assessed as FICI in combination with caspofungin
[21] = tested on: Aspergillus fumigatus; experiment: Antifungal activity against Aspergillus fumigatus H237 assessed as decrease in 1, 3-beta-D-glucan cell wall content at 1 ug/ml after 48 hrs by aniline blue assay; assay type: functional, organism-based; method in brief: as §2
[22] = tested on: Candida albicans; experiment: Antifungal activity against Candida albicans SC5314 assessed as decrease in chitin cell wall content at 4 ug/ml after 48 hrs; assay type: functional, organism-based
[23] = tested on: Aspergillus fumigatus; experiment: Antifungal activity against rasA deficient Aspergillus fumigatus H237 assessed as increase in chitin cell wall content at 16 ug/ml after 48 hrs; assay type: functional, organism-based; method in brief: as §3
[24] = tested on: Aspergillus fumigatus; experiment: Antifungal activity against Aspergillus fumigatus H237 expressing dominant-active rasA assessed as increase in chitin cell wall content at 16 ug/ml after 48 hrs; assay type: functional, organism-based; method in brief: as §3
[25] = tested on: Aspergillus fumigatus; experiment: Antifungal activity against Aspergillus fumigatus Af293 assessed as decrease in 1, 3-beta-D-glucan cell wall content at 1 ug/ml after 48 hrs by aniline blue assay; assay type: functional, organism-based; method in brief: as §2
[26] = tested on: Aspergillus fumigatus; experiment: Antifungal activity against Aspergillus fumigatus H237 expressing dominant-active rasA assessed as increase in chitin cell wall content at 1 to 16 ug/ml after 48 hrs; assay type: functional, organism-based; method in brief: as §3
[27] = tested on: Aspergillus fumigatus; experiment: Antifungal activity against Aspergillus fumigatus Af293 expressing crzA gene assessed as FICI in combination with caspofungin
[28] = tested on: Aspergillus fumigatus; experiment: Antifungal activity against Aspergillus fumigatus H237 assessed as FICI in combination with caspofungin
[29] = tested on: Aspergillus fumigatus; experiment: Antifungal activity against crzA deficient Aspergillus fumigatus Af293 assessed as decrease in 1, 3-beta-D-glucan cell wall content at 1 ug/ml by aniline blue assay; assay type: functional, organism-based; method in brief: as §2
[30] = tested on: Aspergillus fumigatus; experiment: Antifungal activity against cnaA deficient Aspergillus fumigatus Af293 assessed as FICI in combination with caspofungin
[31] = tested on: Aspergillus fumigatus; experiment: Antifungal activity against Aspergillus fumigatus H237 expressing dominant-active rasA gene assessed as FICI in combination with caspofungin
[32] = tested on: Aspergillus fumigatus; experiment: Antifungal activity against crzA deficient Aspergillus fumigatus Af293 assessed as increase in chitin cell wall content at 16 ug/ml after 48 hrs; assay type: functional, organism-based; method in brief: as §3
[33] = tested on: Aspergillus fumigatus; experiment: Antifungal activity against cnaA deficient Aspergillus fumigatus Af293 assessed as decrease in 1, 3-beta-D-glucan cell wall content at 1 ug/ml by aniline blue assay; assay type: functional, organism-based; method in brief: as §2
[34] = tested on: Aspergillus fumigatus; experiment: Antifungal activity against rasA deficient Aspergillus fumigatus H237 assessed as increase in chitin cell wall content at 1 to 16 ug/ml after 48 hrs; assay type: functional, organism-based; method in brief: as §3

## C=CC[C@@H]1/C=C(\C)C[C@H](C)C[C@H](OC)[C@H]2O[C@@](O)(C(=O)C(=O)N3CCCC[C@H]3C(=O)O[C@H](/C(C)=C/[C@@H]3CC[C@@H](O)[C@H](OC)C3)[C@H](C)[C@@H](O)CC1=O)[C@H](C)C[C@@H]2OC [TACROLIMUS ANHYDROUS]
[1]
  minimal effective concentration: 0.02 µg/mL
[2]
  minimal effective concentration: 0.02 µg/mL
[3]
  minimal effective concentration: 0.02 µg/mL
[4]
  minimal effective concentration: 0.001 µg/mL
[5]
  minimal effective concentration: 0.01 µg/mL
[6]
  minimal effective concentration: 0.02 µg/mL
[7]
  minimal effective concentration: 0.01 µg/mL
[8]
  minimal effective concentration: 0.02 µg/mL
[9]
  minimal effective concentration: > 80 µg/mL

## CCCCCOc1ccc(-c2cc(-c3ccc(C(=O)N[C@H]4C[C@@H](O)[C@@H](O)NC(=O)[C@@H]5[C@@H](O)[C@@H](C)CN5C(=O)[C@H]([C@H](O)CC(N)=O)NC(=O)[C@H]([C@H](O)[C@@H](O)c5ccc(O)c(OS(=O)(=O)O)c5)NC(=O)[C@@H]5C[C@@H](O)CN5C(=O)[C@H]([C@@H](C)O)NC4=O)cc3)no2)cc1 [MICAFUNGIN] (X1-[Orn(4R-OH,5R-OH)]T[Hyp][hTyr(3S-OH,4S-OH,3'-OSO3H)][Gln(3R-OH)][Pro(3S-OH,4S-Me)]; lactam 1-C)
[10]
  Activity: Active
[1]
  minimal effective concentration: 0.125 µg/mL
[2]
  minimal effective concentration: 0.125 µg/mL
[3]
  minimal effective concentration: 0.0625 µg/mL
[4]
  minimal effective concentration: > 4 µg/mL
[5]
  minimal effective concentration: 0.0156 µg/mL
[6]
  minimal effective concentration: 0.125 µg/mL
[7]
  minimal effective concentration: 0.0312 µg/mL
[8]
  minimal effective concentration: 0.125 µg/mL
[9]
  minimal effective concentration: 0.0039 µg/mL

## C[C@@H]([C@H](N)C(=O)N[C@H](C(=O)O)[C@H]1O[C@@H](n2ccc(=O)[nH]c2=O)[C@H](O)[C@@H]1O)[C@H](O)c1ccc(O)cn1 [NIKKOMYCIN]
[11]
  Activity: inactive
[12]
  fractional inhibitory concentration index (FICI): 0.09
[13]
  Activity: inactive
[1]
  minimal effective concentration: 2 µg/mL
[14]
  Activity: inactive
[15]
  Activity: inactive
[2]
  minimal effective concentration: 4 µg/mL
[16]
  fractional inhibitory concentration index (FICI): 0.03
[17]
  Activity: inactive
[18]
  fractional inhibitory concentration index (FICI): 0.09
[3]
  minimal effective concentration: 4 µg/mL
[19]
  fractional inhibitory concentration index (FICI): 0.13
[20]
  fractional inhibitory concentration index (FICI): 0.09
[21]
  Activity: Active
[22]
  Activity: Active
[4]
  minimal effective concentration: 0.5 µg/mL
[5]
  minimal effective concentration: 4 µg/mL
[6]
  minimal effective concentration: 2 µg/mL
[23]
  Activity: inactive
[24]
  Activity: inactive
[7]
  minimal effective concentration: 0.5 µg/mL
[25]
  Activity: Active
[8]
  minimal effective concentration: 2 µg/mL
[26]
  Activity: inactive
[27]
  fractional inhibitory concentration index (FICI): 0.16
[28]
  fractional inhibitory concentration index (FICI): 0.16
[29]
  Activity: inactive
[9]
  minimal effective concentration: 0.125 µg/mL
[30]
  fractional inhibitory concentration index (FICI): 0.19
[31]
  fractional inhibitory concentration index (FICI): 0.5
[32]
  Activity: inactive
[33]
  Activity: inactive
[34]
  Activity: inactive
